Converted amounts (≈) assume the structure as drawn.
test system: Bacillus subtilis; experiment: Antibacterial activity against Bacillus subtilis NCIM 2063 after 18 hrs by disc diffusion method; type: functional; conditions: not given
How it was run: (§1)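 Modified Kirby-Bauer disc diffusion. Plates inoculated with spore suspension (about 6 × 10⁴ spores mL^-1). Sterile 6 mm paper discs carried test samples at 10 mg mL^-1; ciprofloxacin disc as reference, DMF disc as negative control. Plates held 18 h at 37 °C. Inhibition zone diameters (mm) averaged over triplicate sets.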

Row | SMILES | inhibition zone (IZ) [mm]
1 | COC(=O)[C@H](Cc1ccc(O)cc1)NC(=O)[C@H](Cc1cnc[nH]1)NC(=O)c1ccc(-c2nc3cc(C)c(C)cc3[nH]2)cc1 | 14

test system: Staphylococcus aureus; experiment: Antibacterial activity against Staphylococcus aureus NCIM 2079 after 18 hrs by disc diffusion method; type: functional; conditions: not given; how it was run: as §1

Row | SMILES | inhibition zone (IZ) [mm]
2 | COC(=O)[C@H](Cc1ccc(O)cc1)NC(=O)[C@H](Cc1cnc[nH]1)NC(=O)c1ccc(-c2nc3cc(C)c(C)cc3[nH]2)cc1 | 10

test system: Pseudomonas aeruginosa; experiment: Antibacterial activity against Pseudomonas aeruginosa NCIM 2034 after 18 hrs by disc diffusion method; type: functional; conditions: not given; how it was run: as §1

Row | SMILES | inhibition zone (IZ) [mm]
3 | COC(=O)[C@H](Cc1ccc(O)cc1)NC(=O)[C@H](Cc1cnc[nH]1)NC(=O)c1ccc(-c2nc3cc(C)c(C)cc3[nH]2)cc1 | 19

test system: Escherichia coli; experiment: Antibacterial activity against Escherichia coli NCIM 2065 after 18 hrs by disc diffusion method; type: functional; conditions: not given; how it was run: as §1

Row | SMILES | inhibition zone (IZ) [mm]
4 | COC(=O)[C@H](Cc1ccc(O)cc1)NC(=O)[C@H](Cc1cnc[nH]1)NC(=O)c1ccc(-c2nc3cc(C)c(C)cc3[nH]2)cc1 | 15

test system: Candida albicans; experiment: Antifungal activity against Candida albicans MUCC 29 after 48 hrs by disc diffusion method; type: functional; conditions: not given
How it was run: (§2)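 Agar well diffusion on plates inoculated with spore suspension in normal saline from cultures on Sabouraud's broth. Wells punched and loaded with test samples or griseofulvin at 10 mg mL^-1, with DMSO as negative control. Incubated 48 h at 37 °C.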

Row | SMILES | inhibition zone (IZ) [mm]
5 | COC(=O)[C@H](Cc1ccc(O)cc1)NC(=O)[C@H](Cc1cnc[nH]1)NC(=O)c1ccc(-c2nc3cc(C)c(C)cc3[nH]2)cc1 | 16

test system: Microsporum audouinii; experiment: Antifungal activity against Microsporum audouinii MUCC 545 after 48 hrs by disc diffusion method; type: functional; conditions: not given; how it was run: as §2

Row | SMILES | inhibition zone (IZ) [mm]
6 | COC(=O)[C@H](Cc1ccc(O)cc1)NC(=O)[C@H](Cc1cnc[nH]1)NC(=O)c1ccc(-c2nc3cc(C)c(C)cc3[nH]2)cc1 | 8

test system: Trichophyton benhamiae; experiment: Antifungal activity against Trichophyton mentagrophytes MUCC 665 after 48 hrs by disc diffusion method; type: functional, Arthroderma benhamiae; conditions: not given; how it was run: as §2

Row | SMILES | inhibition zone (IZ) [mm]
7 | COC(=O)[C@H](Cc1ccc(O)cc1)NC(=O)[C@H](Cc1cnc[nH]1)NC(=O)c1ccc(-c2nc3cc(C)c(C)cc3[nH]2)cc1 | 13

test system: Aspergillus niger; experiment: Antifungal activity against Aspergillus niger MUCC 177 after 48 hrs by disc diffusion method; type: functional; conditions: not given; how it was run: as §2

Row | SMILES | inhibition zone (IZ) [mm]
8 | COC(=O)[C@H](Cc1ccc(O)cc1)NC(=O)[C@H](Cc1cnc[nH]1)NC(=O)c1ccc(-c2nc3cc(C)c(C)cc3[nH]2)cc1 | 16

test system: Bacillus subtilis; experiment: Antibacterial activity against Bacillus subtilis NCIM 2063 after 18 hrs by tube dilution method; type: functional; conditions: NCIM 2063, 18 h
How it was run: (§3)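 Tube dilution MIC. Stock diluted in sterile broth to seven concentrations from 200 to 3.1 […]. Each tube inoculated with one loopful of test bacterium and incubated 18 h at 37 °C. MIC read from presence or absence of growth.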

Row | SMILES | MIC [µg/mL]
9 | COC(=O)[C@H](Cc1ccc(O)cc1)NC(=O)[C@H](Cc1cnc[nH]1)NC(=O)c1ccc(-c2nc3cc(C)c(C)cc3[nH]2)cc1 | 6 (≈ 10.3 µM)

test system: Staphylococcus aureus; experiment: Antibacterial activity against Staphylococcus aureus NCIM 2079 after 18 hrs by tube dilution method; type: functional; conditions: NCIM 2079, 18 h; how it was run: as §3

Row | SMILES | MIC [µg/mL]
10 | COC(=O)[C@H](Cc1ccc(O)cc1)NC(=O)[C@H](Cc1cnc[nH]1)NC(=O)c1ccc(-c2nc3cc(C)c(C)cc3[nH]2)cc1 | 12.5 (≈ 21.5 µM)

test system: Pseudomonas aeruginosa; experiment: Antibacterial activity against Pseudomonas aeruginosa NCIM 2034 after 18 hrs by tube dilution method; type: functional; conditions: NCIM 2034, 18 h; how it was run: as §3

Row | SMILES | MIC [µg/mL]
11 | COC(=O)[C@H](Cc1ccc(O)cc1)NC(=O)[C@H](Cc1cnc[nH]1)NC(=O)c1ccc(-c2nc3cc(C)c(C)cc3[nH]2)cc1 | 12.5 (≈ 21.5 µM)

test system: Escherichia coli; experiment: Antibacterial activity against Escherichia coli NCIM 2065 after 18 hrs by tube dilution method; type: functional; conditions: NCIM 2065, 18 h

Row | SMILES | MIC [µg/mL]
12 | COC(=O)[C@H](Cc1ccc(O)cc1)NC(=O)[C@H](Cc1cnc[nH]1)NC(=O)c1ccc(-c2nc3cc(C)c(C)cc3[nH]2)cc1 | 25 (≈ 43.1 µM)

test system: Candida albicans; experiment: Antifungal activity against Candida albicans MUCC 29 after 48 hrs by tube dilution method; type: functional; conditions: not given
How it was run: (§4)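 Tube dilution MIC as for bacteria (seven concentrations, 200–3.1 […]), with DMSO in place of DMF. Tubes inoculated with fungal culture and incubated 48 h at 37 °C. MIC read from presence or absence of growth.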

Row | SMILES | MIC [µg/mL]
13 | COC(=O)[C@H](Cc1ccc(O)cc1)NC(=O)[C@H](Cc1cnc[nH]1)NC(=O)c1ccc(-c2nc3cc(C)c(C)cc3[nH]2)cc1 | 12.5 (≈ 21.5 µM)

test system: Microsporum audouinii; experiment: Antifungal activity against Microsporum audouinii MUCC 545 after 48 hrs by tube dilution method; type: functional; conditions: not given; how it was run: as §4

Row | SMILES | MIC [µg/mL]
14 | COC(=O)[C@H](Cc1ccc(O)cc1)NC(=O)[C@H](Cc1cnc[nH]1)NC(=O)c1ccc(-c2nc3cc(C)c(C)cc3[nH]2)cc1 | 25 (≈ 43.1 µM)

test system: Trichophyton benhamiae; experiment: Antifungal activity against Trichophyton mentagrophytes MUCC 665 after 48 hrs by tube dilution method; type: functional, Arthroderma benhamiae; conditions: not given; how it was run: as §4

Row | SMILES | MIC [µg/mL]
15 | COC(=O)[C@H](Cc1ccc(O)cc1)NC(=O)[C@H](Cc1cnc[nH]1)NC(=O)c1ccc(-c2nc3cc(C)c(C)cc3[nH]2)cc1 | 6 (≈ 10.3 µM)

test system: Eudrilus; experiment: Anthelmintic activity against Eudrilus sp. assessed as mean paralyzing time; type: functional; conditions: not given
How it was run: (§5)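 Earthworms exposed to test suspensions at 2 mg mL^-1 (0.2% w/v), made by triturating compound with Tween 80 (0.5%) and distilled water, then mechanically stirred 30 min. Mebendazole suspension prepared alike as reference. Paralysis and death times recorded; death confirmed by no movement in 50 °C water. Means from triplicate sets.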

Row | SMILES | Time [min]
16 | COC(=O)[C@H](Cc1ccc(O)cc1)NC(=O)[C@H](Cc1cnc[nH]1)NC(=O)c1ccc(-c2nc3cc(C)c(C)cc3[nH]2)cc1 | 13.49

test system: Eudrilus; experiment: Anthelmintic activity against Eudrilus sp. assessed as mean death time; type: functional; conditions: not given
How it was run: (§6)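 Earthworms exposed to test suspensions at 2 mg mL−1, prepared by triturating compound with Tween 80 (0.5%) and distilled water, stirring 30 min, then diluting to 0.2% w/v. Mebendazole suspension was made the same way. Death was confirmed by moving worms into 50 °C warm water and looking for movement. Mean death time (min) taken from triplicate sets.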

Row | SMILES | Time [min]
17 | COC(=O)[C@H](Cc1ccc(O)cc1)NC(=O)[C@H](Cc1cnc[nH]1)NC(=O)c1ccc(-c2nc3cc(C)c(C)cc3[nH]2)cc1 | 23.98

test system: not listed separately; experiment: Anthelmintic activity against Megascoplex konkanensis ICARBC 211 assessed as mean paralyzing time; type: functional; conditions: not given; how it was run: as §5

Row | SMILES | TIME [h]
18 | COC(=O)[C@H](Cc1ccc(O)cc1)NC(=O)[C@H](Cc1cnc[nH]1)NC(=O)c1ccc(-c2nc3cc(C)c(C)cc3[nH]2)cc1 | 0.228

test system: not listed separately; experiment: Anthelmintic activity against Megascoplex konkanensis ICARBC 211 assessed as mean death time; type: functional; conditions: not given; how it was run: as §5

Row | SMILES | TIME [h]
19 | COC(=O)[C@H](Cc1ccc(O)cc1)NC(=O)[C@H](Cc1cnc[nH]1)NC(=O)c1ccc(-c2nc3cc(C)c(C)cc3[nH]2)cc1 | 0.377

test system: Pontoscolex corethrurus; experiment: Anthelmintic activity against Pontoscolex corethrurus ICARBC 408 assessed as mean paralyzing time; type: functional; conditions: not given; how it was run: as §5

Row | SMILES | Time [min]
20 | COC(=O)[C@H](Cc1ccc(O)cc1)NC(=O)[C@H](Cc1cnc[nH]1)NC(=O)c1ccc(-c2nc3cc(C)c(C)cc3[nH]2)cc1 | 17.55

test system: Pontoscolex corethrurus; experiment: Anthelmintic activity against Pontoscolex corethrurus ICARBC 408 assessed as mean death time; type: functional; conditions: not given; how it was run: as §6

Row | SMILES | Time [min]
21 | COC(=O)[C@H](Cc1ccc(O)cc1)NC(=O)[C@H](Cc1cnc[nH]1)NC(=O)c1ccc(-c2nc3cc(C)c(C)cc3[nH]2)cc1 | 29.18

— ChEMBL document CHEMBL1146375, “Synthetic studies on novel benzimidazolopeptides with antimicrobial, cytotoxic and anthelmintic potential” (2007)
